Screening results as filed in PubChem BioAssay.
An excerpt weighted towards active compounds, which were near 1.5% of everything screened.
CXCR6 block = CXCR6 (human) receptor inhibition; O00574; CHO-K1 PathHunter CXCR6 beta-arrestin, luminescence; inhibition, % at 20 µM; 360,000 compounds, 0.36% hits; in the data active = inhibition above about 34%, passing the limit was not always enough;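 note: antagonist mode with CXCL16 agonist at 10 nM final; 0% = 10 nM CXCL16 with DMSO and 100% = unstimulated wells without agonist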
Target sequence (O00574 whole entry, looked up): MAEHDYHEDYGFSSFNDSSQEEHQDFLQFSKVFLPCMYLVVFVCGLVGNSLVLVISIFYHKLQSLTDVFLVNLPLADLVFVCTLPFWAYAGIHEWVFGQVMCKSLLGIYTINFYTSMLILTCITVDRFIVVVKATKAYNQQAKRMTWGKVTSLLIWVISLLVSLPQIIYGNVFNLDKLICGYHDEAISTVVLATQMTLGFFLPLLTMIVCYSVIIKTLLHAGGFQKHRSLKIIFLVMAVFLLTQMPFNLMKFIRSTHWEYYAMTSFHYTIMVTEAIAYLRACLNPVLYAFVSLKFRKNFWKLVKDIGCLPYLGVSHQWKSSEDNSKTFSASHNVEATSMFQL
EBI2 antag = antagonists of human EBI2 receptor; 360,000 compounds, 0.81% hits; EBI2 beta-arrestin recruitment, luminescence, 7a,25-OHC stimulated; inhibition, % at 5 µM; P32249; in the data active = inhibition above about 38%;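 note: enzyme fragment complementation signal reports receptor beta-arrestin coupling in cells; 0% = agonist plus DMSO wells and 100% = wells without agonist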
hiPSC survival = hiPSC single-cell survival enhancement. ATPlite luminescence; 100% = ROCK inhibitor wells, 0% = DMSO. survival enhancement, % at 20 µM. 360,000 compounds, 0.044% hits. AID 602274; in the data active = survival enhancement above about 18%;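 note: cells exposed to compounds for 16 hours before the ATP read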
CCR6 antagonist = antagonists of human CCR6 receptor | P51684 | CHO-K1 CCR6 PathHunter beta-arrestin, luminescence, CCL20-stimulated | inhibition, % at 20 µM | 340,000 compounds, 0.49% hits | AID 493098;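 active = compounds whose inhibition of the agonist-driven luminescence signal at 20 µM reaches about 50%, limit read from the data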;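 note: cells stimulated with CCL20 at 14 nM final; plate controls were DMSO with CCL20 for no effect and DMSO without agonist for full effect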
APJ agonist = agonists of human APJ apelin receptor. CHO-K1 APJ PathHunter beta-arrestin, luminescence; 0% DMSO wells, 100% apelin. activation, % at 20 µM. 330,000 compounds, 0.11% hits. P35414. AID 2520;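 active = activation more than six SD over the plate average, tested at 20 µM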;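 note: 0% = DMSO alone and 100% = apelin-13 at 10 nM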
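Test system – PathHunter CHO-K1 APJ (AGTRL-1) beta-arrestin reporter cells · Input – 1000 cells/well · Compound – single test compound dose, 20 µM final, 1% DMSO · Times – compound stimulation 90 min at 25 °C, detection 60 min · Technique – beta-gal luminescence · Read-out basis – APJ–arrestin association signal · Control set – negative DMSO alone, positive Apelin-13 at 10 nM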
APJ antagonist = APJ receptor antagonism; P35414; CHO-K1 APJ beta-arrestin complementation, luminescence; inhibition, % at 20 µM; 330,000 compounds, 0.32% hits;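 active = inhibition above about 40% at 20 µM, limit read from the data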;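 note: cells challenged with 10 nM apelin-13 agonist together with compound; plate controls were apelin-13 plus DMSO wells for no effect and DMSO wells lacking apelin-13 for full effect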
EBI2 conf = confirmation of human EBI2 receptor antagonists | shares compounds with EBI2 antag | EBI2 beta-arrestin luminescence, 7a,25-OHC antagonism | inhibition, % at 5 µM | 2,400 compounds, 29% hits | AID 651997;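 active = inhibition of at least 50%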
EBI2 ag = activates EBI2, counter-screen for EBI2 antagonists; activation, % at 5 µM; 2,400 tested, under 10 active; shares compounds with EBI2 antag; EBI2-expressing cells, agonist mode, luminescence, 60 min; 0% vehicle, 100% 7α,25-dihydroxycholesterol control;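 active = activation of at least 50%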
bGal counter = counter-screen for EBI2 antagonists: E. coli beta-galactosidase inhibition. shares compounds with EBI2 antag. purified beta-galactosidase, luminescent Galacton Star, 15 min. 2,400 compounds, 1% hits. AID 652176. inhibition, % at 5 µM;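 active = replicate-average signal at least 3 plate SD below neutral wells, shown as high inhibition, flagging enzyme-inhibiting false positives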;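 note: 0% = DMSO wells with enzyme and 100% = wells lacking enzyme; higher means stronger loss of beta-gal luminescence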
* marks the source's active call; other numbers are inactive results; x = no result given.

SMILES	CXCR6 block	EBI2 antag	hiPSC survival	CCR6 antagonist	APJ agonist	APJ antagonist	EBI2 conf	EBI2 ag	bGal counter
C/C(CCc1ccccc1)=N\NC(=S)NCCc1ccccc1	26	29	0	40	-3	6	x	x	x
CCCc1cc(=O)oc2cc(OCC(=O)NCCN3CCOCC3)c(Cl)cc12	-5	-4	-2	x	x	x	x	x	x
CC(NC(=O)C(=O)NCCc1c[nH]c2ccccc12)c1ccccc1 (stereo not drawn)	14	61*	-1	-1	1	5	34	1	7
COc1ccc(OCC(=O)Nc2cccc(S(=O)(=O)N(C)c3ccccc3)c2)c([N+](=O)[O-])c1	5	-18	-1	4	3	-14	x	x	x
O=C(CSc1ccc2nnc(-c3ccccn3)n2n1)Nc1ccccc1	-12	55*	0	0	7	-6	28	0	1
Cc1ccc(C(=O)Nc2cccc(C(=O)N/N=C/c3ccc(F)cc3)c2)cc1	-4	-1	0	3	8	-5	x	x	x
Cc1cc(C)c(C#N)c(SCC(O)COc2ccc(Br)cc2)n1 (stereo not drawn)	5	65*	0	8	1	-16	37	0	-1
CCN1CCN(c2cc(C)c3cc(NC(=O)CCC(=O)Nc4ccc(OC)c(OC)c4)ccc3n2)CC1	0	-2	0	12	-2	11	x	x	x
Cc1ccc(CCNS(=O)(=O)c2ccc3c(c2)NC(=O)C(C)C(=O)N3)cc1 (stereo not drawn)	-13	-2	1	12	-3	4	x	x	x
COc1ccc(S(=O)(=O)N2CCN(C(=S)NCCc3ccccc3)CC2)cc1	-4	12	0	7	13	-44	x	x	x
CC1=C(C(=O)OCC2CCCO2)C(c2ccccc2OC(C)C)C2=C(CC(c3ccco3)CC2=O)N1 (stereo not drawn)	13	-2	-3	-2	-6	12	x	x	x
COc1ccc(C)cc1NC(=O)CSc1nnc2ccc(-c3cccnc3)nn12	-3	-1	0	5	-2	3	x	x	x
CCN(CC)CCSc1nnc2c3cc(F)ccc3n(Cc3ccccc3)c2n1	6	56*	0	8	-2	4	21	0	6
Cc1ccc(CNC(=O)c2ccc(N3CCc4ccccc43)c([N+](=O)[O-])c2)cc1	23	37*	2	31	-4	28	19	-1	-6
CCOC(=O)c1c2ccc(OCC(=O)N/N=C/c3ccc(C)cc3)cc2n2ccccc12	-24	48*	0	-1	5	-68	38	1	8
O=C(/C=C/c1cccc(F)c1)N1CCN(c2ncccn2)CC1	-4	90*	-1	-12	-3	1	69*	1	-1
O=C(/C=C/c1ccc(Cl)cc1)N(Cc1ccccc1)c1ccccn1	7	41*	-2	30	-3	-4	18	-2	-11
O=C(NC1CCCCCC1)c1c2c(nc3ccccc13)CCN(Cc1ccccc1)C2	15	9	2	1	-1	-12	x	x	x
CCCCn1c(N)c(N(CCC(C)C)C(=O)c2c(C)noc2C)c(=O)[nH]c1=O	-1	-10	2	-1	12	-20	x	x	x
Cc1ccc(C2CCN(C(=O)Nc3ccccc3)C2)cc1 (stereo not drawn)	0	60*	-2	3	-2	4	47	-1	7
O=C(/C=C/c1ccccc1)N1CCN(S(=O)(=O)c2ccc(F)cc2)CC1	4	79*	1	6	-1	5	68*	0	6
CC(OC(=O)Cc1ccc(Br)cc1)C(=O)NC1CCCCC1C (stereo not drawn)	-12	4	0	0	8	-2	x	x	x
COc1ccc(OCC(=O)N2CCN(S(=O)(=O)c3ccc(Cl)s3)CC2)cc1	-17	87*	0	6	-3	6	79*	1	2
C(=C\c1ccccc1)/CN1CCN(C(c2cccs2)c2nnnn2-c2ccc3c(c2)OCCO3)CC1 (stereo not drawn)	8	72*	-1	x	x	x	30	0	-17
COC(=O)c1c(NC(=O)c2nc3ccccc3s2)sc2c1CCN(C(C)=O)C2	11	0	2	16	1	10	x	x	x
SMILES	CXCR6 block	EBI2 antag	hiPSC survival	CCR6 antagonist	APJ agonist	APJ antagonist	EBI2 conf	EBI2 ag	bGal counter
CCOC(=O)C1CCN(C(=O)c2cc3ccc(OC)cc3[nH]2)CC1	-7	38*	0	-3	-3	2	25	1	7
CC(NS(=O)(=O)c1ccccc1)C1CC2CCC1C2 (stereo not drawn)	9	5	0	1	4	1	x	x	x
CCCCCCCN1CCN=C1N(C)C	2	0	1	12	-5	6	x	x	x
Cc1ccccc1C(=O)NC1CCN(CC(=O)Nc2ccccc2Cl)CC1	-9	-5	0	13	2	9	x	x	x
O=C(NC1CCSC1=O)c1ccc(Oc2ccc(F)cc2)nc1 (stereo not drawn)	3	16	3	2	0	3	x	x	x
CCCCNc1c(-c2ccc(OC)c(Sc3ccc(OC)cc3)c2)nc2cnccn12	-10	6	0	-2	0	-3	x	x	x
COc1ccc(N2CCN(C(CNC(=O)C(=O)NCCc3c[nH]c4ccccc34)c3ccco3)CC2)cc1 (stereo not drawn)	10	49*	2	1	0	1	45	-1	-22
Cc1ccnc(Nc2ccc(CCO)cc2)n1	-2	-16	-2	x	x	x	x	x	x
Cc1ccc(CNC(=O)CCC(=O)Nc2nnc(C)s2)cc1	-6	-4	0	4	-3	35	x	x	x
Cc1ccc(SCC(=O)NC(=O)c2ccccc2Br)c(C)c1	3	-4	5	6	-2	2	x	x	x
CCOC(=O)c1c(NC(=O)CN2C(=O)c3ccccc3C2=O)sc(Cc2ccc3c(c2)OCO3)c1C	6	65*	1	9	-3	19	39	0	-16
COc1cccc(/C=C/C(=O)N2CCN(S(=O)(=O)c3ccccc3)CC2)c1	2	90*	1	x	x	x	63*	0	-16
